The list is not random: actives were taken first. Their share in the collection is about 3.6%.
PfHsp90 set2 – growth inhibition of PfHsp90-expressing yeast, primary screen, antimalarial PfHsp90 inhibitor project, S. cerevisiae, BacTiter-Glo luminescence, single point, set 2; BacTiter-Glo ATP, 48 h; yeast lacking PDR1 and PDR3 efflux regulators; inhibition, % at 9.4 µM; 0.32% of 310,000 active; AID 504621, 2011;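 active = every replicate shows inhibition above about 80%, whatever the replicate mean, limit read from the data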;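 note: 0% = DMSO neutral controls and 100% = 20 µM radicicol positive controls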
T cruzi inh – inhibitors of intracellular T. cruzi growth, primary screen, luminescence, NIH3T3 host cells; inhibition, % (no concentration beside the values); 1.4% of 300,000 active; T. cruzi beta-gal in NIH3T3, 90 h; AID 1885, 2009;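 active = mean inhibition across valid replicates above about 55%, limit read from the data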;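 note: signal also drops with host cell toxicity which is not excluded here; 0% = plate median of DMSO wells and 100% = zero luminescence signal; higher percent means less beta-gal luminescence so fewer parasites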
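Test system: β-gal T. cruzi (Tulahuen C4) inside NIH/3T3 cells / Quantity: 5,000 cells/well / Measured by: luminescence from GalScreen with 0.05% NP40, read after 60 min / Medium: DMEM plus 2% FBS / Measure: parasite load inhibition, % / Reagent: Tulahuen C4 trypomastigotes, 5000/well / Schedule: co-culture of at least 90 h after 3 h attachment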
CSC inhib – cancer stem cell viability inhibitors, primary screen, luminescence | 1.1% of 300,000 active | AID 2717, 2010 | cancer stem cell-like cells viability | inhibition, % at 7.5 µM; in the data active = inhibition above about 75%; tested in HMLE shEcad cells
SKKanGAS inh – S. pyogenes SKKanGAS growth inhibitors in kanamycin, primary screen, streptokinase expression inhibitor project, SKKanGAS strain, BacTiter-Glo luminescence | 6 h | inhibition, % at 7.5 µM | 1.3% of 300,000 active | AID 1662, 2009;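 active = mean replicate score, as percent of positive control median, at least 50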;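 note: strain carries kanamycin resistance gene driven by streptokinase promoter and grows in 40 µg/ml kanamycin; loss of luminescence reflects streptokinase promoter inhibition or plain growth inhibition; 0% = median of DMSO wells and 100% = positive control at its reference dose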
HIF act – HIF pathway transcriptional activators, primary screen, cell-based, U2OS HRE-luciferase, luminescence; U2OS HRE-luciferase reporter; normalized: DMSO 0%, desferrioxamine 100%; activation, % at 7.5 µM (by protocol); 0.32% of 300,000 active; AID 1910, 2009;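 active = mean activation of at least 10% of the iron chelator positive control signal, with at least half of replicates also reaching 10%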
Beta cell apopt – inhibitors of cytokine-induced beta cell apoptosis, primary screen, luminescence; INS-1E cytokine-induced death, ATP luminescence, 48 h; percent of positive-control rescue, neutral wells zero; protection from apoptosis, % (test concentration not listed); 0.8% of 300,000 active; AID 435005, 2010;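 active = Every replicate reaches about 75%, or at least half do and their mean reaches it too, limit read from the data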;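 note: 0% = cytokine-treated negative control wells and 100% = positive control rescue; higher means more ATP so stronger rescue from cytokine killing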
* = called active by the depositor; ? = inconclusive; · = no result given.

SMILES	PfHsp90 set2	T cruzi inh	CSC inhib	SKKanGAS inh	HIF act	Beta cell apopt
Cc1ccc(S(=O)(=O)N2CCN(C)CC2)c2nsnc12	-20	6	·	-8	0	-8
CC(C)(C)C(=O)Cn1ncc(Cl)c(Cl)c1=O	6	-4	·	-6	1	·
CCCCNC(=O)CN1C(=O)COc2ccc(S(=O)(=O)N3CCCCCC3)cc21	9	-5	-32	3	46*	-13
O=C(Nc1cccc(-c2nc3ccccc3[nH]2)c1)c1cccc(NC(=O)c2ccco2)c1	-13	?	99*	21	-2	56
C=CCNC(=O)Nc1ccc(Br)cc1Cl	-10	-7	-2	0	0	-2
Cc1cccc(C(=O)NNC(=O)c2c(O)c3ccccc3n(C)c2=O)c1	-24	9	1	88*	-19	-4
COc1ccccc1NC(=O)CN(C)S(=O)(=O)c1cccc2cccnc12	-11	-15	11	0	29*	-7
CCn1c(CCNC(=O)c2ccco2)nc2ccccc21	-13	3	-12	1	-1	-6
COC(=O)C1=CN(Cc2ccc(OC)c(OC)c2)C=C(C(=O)OC)C1c1cccc(OC)c1OC	-7	61*	6	-3	0	-8
CC(=O)/C(=N\Nc1ccccc1)Sc1cccc2cccnc12	7	-1	-4	0	0	-2
Brc1ccc(-c2ccc(CNCc3ccccn3)o2)cc1	7	8	6	67*	1	1
O=C(CCN1CCCCC1)N1CCc2c([nH]c3ccccc23)C1c1cccnc1 (stereo not drawn)	-9	·	·	·	·	·
CC(C)(C)c1ccc(Oc2ccc(NC(=O)c3ccco3)cn2)cc1	-5	-9	99*	-5	0	75*
COc1cccc(NC(=O)CN(C)C(=O)c2c(-c3ccccc3)noc2C)c1	20	-17	-11	-2	0	-6
CCOC(=O)c1c(NC(=O)/C=C/c2ccc3c(c2)OCO3)sc(C)c1CC	-12	-15	122*	-2	0	2
COc1cc2c(C(=O)N3CCN(c4ccccc4C)CC3)c(C)oc2cc1Br	-13	30	20	51*	0	-1
CCSc1nnc(NC(=O)CN2C(=O)N(C)C3(CCCCC3)C2=O)s1	15	·	·	·	·	·
COc1cc(CNc2cccc(C(=O)O)c2)cc(Br)c1OCC(=O)NC(C)(C)C	-6	-18	-4	6	-1	1
O=[N+]([O-])c1cccc2c(Cl)ccnc12	·	-12	-13	3	0	3
O=C(c1sc2cccc(Cl)c2c1Cl)N1CCN(CCc2ccccn2)CC1	1	17	1	-5	0	-3
CC[C@@H]1CC=C[C@H]2[C@H]1C(=O)N(Cc1ccccc1)[C@H]2c1cc(C)ccc1F	·	34	·	58*	-1	·
CCOC(=O)C1=C(C)NC(=S)NC1c1cc(C)sc1C (stereo not drawn)	2	-4	·	0	0	-7
COc1ccc(-c2nc(NC(=O)c3cc(C(C)(C)C)nn3C)sc2C)cc1	-14	57*	81*	38	-1	85*
Cc1nn(-c2ccc([N+](=O)[O-])cc2)c2c1C(c1cccc(Br)c1)N1C(=N2)C(=O)Nc2ccccc21 (stereo not drawn)	-84	82*	9	7	-2	·
O=Cc1ccc(Oc2cc(-c3ccccc3)nc(-c3ccccc3)n2)cc1	0	25	100*	14	0	9
O=C1C=C(NCCN2CCOCC2)C(=O)c2cnccc21	·	-9	-14	31	-4	98*
O=[N+]([O-])c1ccccc1NCCNc1ncc(C(F)(F)F)cc1Cl	3	21	5	52*	2	3
CC1CCN(c2ccc(C(=O)O)cc2NS(=O)(=O)c2ccc(Br)cc2)CC1	6	-4	-9	4	·	-7
COc1cc(-c2nc(CN3CCN(C(=O)c4ccco4)CC3)c(C)o2)ccc1F	1	-1	-15	0	1	2

Source: PubChem
